Test results from ChEMBL document CHEMBL5653630, “Activation of the p53-MDM4 regulatory axis defines the anti-tumour response to PRMT5 inhibition through its role in regulating cellular splicing” (Sci Rep, 2018).
Activity calls are given as the source filed them. The rule behind the calls is not given here.

Assays:
MINO = experiment: Induction of cell cycle arrest in human MINO cells assessed as increase in 2n cell population measured upto 5000 nM measured for 3 days by propidium iodide staining based flow cytometric analysis; format: functional; conditions: time 3.0 day
MDA-MB-468 = experiment: Induction of cell cycle arrest in human MDA-MB-468 cells assessed as increase in 4n cell population measured upto 5000 nM measured for 7 to 10 days by propidium iodide staining based flow cytometric analysis; format: functional; conditions: time 7-10 day
[1] = Toxicity in mouse assessed as body weight loss at 25 mg/kg, po pretreated for 21 days followed by treatment holiday for 10 days and further compound treatment for 2 weeks starting from day 32 followed by 1 week treatment holiday; format: organism-based; conditions: in vivo, 504 h, time 21 day
Z-138 [2] = experiment: In vivo inhibition of PRMT5 in human Z138 cells xenografted in po dosed mouse assessed as reduction in SDMA level measured for 7 days; format: functional, organism-based; conditions: dose 0.2-100 mg/kg, time 7.0 day
Z-138 [3] = experiment: In vivo inhibition of PRMT5 in human Z138 cells xenografted in mouse assessed as increase in p53 level at 100 mg/kg, po BID measured for 7 days by immunohistochemical analysis; format: functional, organism-based; conditions: time 7.0 day
MCF7 = experiment: Antiproliferative activity against human MCF7 cells assessed as cell growth inhibition incubated for 6 days by celltiter-glo assay; format: functional; conditions: MCF7, 144 h, time 6 day
How it was run: (§1)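 Cells seeded in 384-well plates at an optimized density and held 24 h. CellTiter-Glo luminescence read at Day 0 and Day 6. Four-parameter fit. gIC50 = midpoint of the growth window between DMSO and T0. Curves required ≥1.5 population doublings.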

U-251 = experiment: Antiproliferative activity against human U-251MG cells assessed as cell growth inhibition incubated for 6 days by celltiter-glo assay; format: functional; conditions: U-251, 144 h, time 6 day; how it was run: as §1
U-937 = experiment: Antiproliferative activity against human U-937 cells assessed as cell growth inhibition incubated for 6 days by celltiter-glo assay; format: functional; conditions: U-937, 144 h, time 6 day; how it was run: as §1
JEG-3 = experiment: Antiproliferative activity against human JEG-3 cells assessed as cell growth inhibition incubated for 10 days; format: functional; conditions: JEG-3, 240 h, time 10 day
How it was run: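 Eurofins-panel 10-day assay in 384-well plates. Cells grown in RPMI-1640 with 10% FBS, 2 mM L-alanyl-L-glutamine and 1mM Na pyruvate, or a special medium, at 37°C in 5% CO₂. Compound added 24 h after seeding, 10-point 3.16-fold series in 0.1% DMSO. Medium replaced and compound re-dosed at 168 h. Nuclei fixed and stained after 240 h, then imaged to give a relative cell count. gIC50 is the concentration giving growth midway between untreated and time-zero counts, from a 4-parameter fit.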

NCI-H747 = experiment: Antiproliferative activity against human NCI-H747 cells assessed as cell growth inhibition incubated for 10 days; format: functional; conditions: NCI-H747, 240 h, time 10 day
SW948 = experiment: Antiproliferative activity against human SW948 cells assessed as cell growth inhibition incubated for 10 days; format: functional; conditions: SW948, 240 h, time 10 day
COLO 205 = experiment: Antiproliferative activity against human COLO 205 cells assessed as cell growth inhibition incubated for 10 days; format: functional; conditions: COLO 205, 240 h, time 10 day
How it was run: (§2)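 Cells kept in RPMI-1640 with 10% FBS, 2 mM L-alanyl-L-glutamine and 1 mM Na pyruvate (or a special medium) at 37°C, 5% CO2. Compound added 24 h after seeding, 10 concentrations in 3.16-fold dilution, 0.1% DMSO final. Medium replaced and cells re-dosed at 168 h; 240 h incubation. Nuclei fixed, dye-stained and imaged. gIC50 = growth midway between untreated and time-zero cell counts, from a 4-parameter fit.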

WiDr = experiment: Antiproliferative activity against human WiDr cells assessed as cell growth inhibition incubated for 10 days; format: functional; conditions: 240 h, time 10 day
A 172 = experiment: Antiproliferative activity against human A-172 cells assessed as cell growth inhibition incubated for 10 days; format: functional; conditions: A 172, 240 h, time 10 day; how it was run: as §2
Daoy = experiment: Antiproliferative activity against human Daoy cells assessed as cell growth inhibition incubated for 10 days; format: functional; conditions: 240 h, time 10 day
How it was run: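 Outsourced panel run in 384-well plates. Cells were grown in RPMI-1640/10% FBS or a special medium at 37°C, 5% CO2. Compound was added 24 h after seeding as a 10-point, 3.16-fold series in 0.1% DMSO. Medium was refreshed and cells re-dosed at 168 h, with a time-zero plate kept. At 240 h cells were fixed, nuclei stained and imaged. gIC50 is growth midway between untreated and time zero, from a 4-parameter fit.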

SK-MEL-1 = experiment: Antiproliferative activity against human SK-MEL-1 cells assessed as cell growth inhibition incubated for 10 days; format: functional; conditions: SK-MEL-1, 240 h, time 10 day
RPMI-7951 = experiment: Antiproliferative activity against human RPMI-7951 cells assessed as cell growth inhibition incubated for 10 days; format: functional; conditions: RPMI-7951, 240 h, time 10 day
BE(2)-C = experiment: Antiproliferative activity against human BE2C cells assessed as cell growth inhibition incubated for 10 days; format: functional; conditions: 240 h, time 10 day; how it was run: as §2
MIA PaCa-2 = experiment: Antiproliferative activity against human MIA PaCa-2 cells assessed as cell growth inhibition incubated for 10 days; format: functional; conditions: MIA PaCa-2, 240 h, time 10 day
YAPC = experiment: Antiproliferative activity against human YAPC cells assessed as cell growth inhibition incubated for 10 days; format: functional; conditions: 240 h, time 10 day
SU.86.86 = experiment: Antiproliferative activity against human SU-86-86 cells assessed as cell growth inhibition incubated for 10 days; format: functional; conditions: SU.86.86, 240 h, time 10 day
[4] = Antiproliferative activity against human BC1 cell line assessed as cell growth inhibition incubated for 10 days; format: functional; conditions: BC1, 240 h, time 10 day; how it was run: as §2
SAOS-2 = experiment: Antiproliferative activity against human SAOS-2 cells assessed as cell growth inhibition incubated for 10 days; format: functional; conditions: SAOS-2, 240 h, time 10 day
U2OS = experiment: Antiproliferative activity against human U2OS cells assessed as cell growth inhibition incubated for 10 days; format: functional; conditions: 240 h, time 10 day
NCI-H446 = experiment: Antiproliferative activity against human NCI-H446 cells assessed as cell growth inhibition incubated for 10 days; format: functional; conditions: NCI-H446, 240 h, time 10 day
639-V = experiment: Antiproliferative activity against human 639-V cells assessed as cell growth inhibition incubated for 10 days; format: functional; conditions: 240 h, time 10 day; how it was run: as §2
SW 954 = experiment: Antiproliferative activity against human SW 954 cells assessed as cell growth inhibition incubated for 10 days; format: functional; conditions: SW 954, 240 h, time 10 day
[5] = molecular target: Protein arginine N-methyltransferase 5 (Homo sapiens) (UniProt O14744); experiment: Inhibition of PRMT5 in human Z138 cells assessed as effect on KHSRP level by measuring fold change by LC-MS/MS analysis relative to control; format: cell-based
Protein arginine N-methyltransferase 5 (Homo sapiens), sequence (O14744 whole entry): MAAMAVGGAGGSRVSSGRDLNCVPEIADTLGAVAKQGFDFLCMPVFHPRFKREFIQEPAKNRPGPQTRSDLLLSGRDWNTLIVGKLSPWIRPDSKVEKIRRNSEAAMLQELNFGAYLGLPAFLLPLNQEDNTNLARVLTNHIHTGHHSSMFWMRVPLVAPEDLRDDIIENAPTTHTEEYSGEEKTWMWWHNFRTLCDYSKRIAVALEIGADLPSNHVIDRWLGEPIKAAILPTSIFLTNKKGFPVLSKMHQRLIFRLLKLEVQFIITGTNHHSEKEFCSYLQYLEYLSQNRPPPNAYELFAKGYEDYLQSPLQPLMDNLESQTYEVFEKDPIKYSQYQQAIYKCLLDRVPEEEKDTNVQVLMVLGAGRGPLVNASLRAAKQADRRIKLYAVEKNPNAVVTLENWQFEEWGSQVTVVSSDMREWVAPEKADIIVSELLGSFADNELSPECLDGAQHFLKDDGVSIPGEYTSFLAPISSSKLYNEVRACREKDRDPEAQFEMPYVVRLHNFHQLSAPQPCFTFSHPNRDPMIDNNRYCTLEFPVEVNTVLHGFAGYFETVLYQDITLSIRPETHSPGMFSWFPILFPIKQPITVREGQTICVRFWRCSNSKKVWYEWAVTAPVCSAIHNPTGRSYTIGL

[6] = molecular target: Protein arginine N-methyltransferase 5 (Homo sapiens) (UniProt O14744); experiment: Inhibition of PRMT5 in human Z138 cells assessed as effect on hnRNP level by measuring fold change by LC-MS/MS analysis relative to control; format: cell-based
Z-138 [7] = experiment: Induction of cell cycle arrest in human Z138 cells expressing full length MDM4 assessed as accumulation of cells at G1 phase at 500 nM incubated for 4 days; format: functional, cell-based; conditions: time 4.0 day

CC(=O)N1CCC(Nc2cc(C(=O)NC[C@H](O)CN3CCc4ccccc4C3)ncn2)CC1 [PEMRAMETOSTAT]
Activity (MINO): inactive
Activity (MDA-MB-468): Active
Activity [1]: Non-Toxic
inhibition (Z-138 [2]): Dose-Dependent Effect
inhibition (Z-138 [3]): Active

O=C(NC[C@H](O)CN1CCc2ccccc2C1)c1ccnc(NC2CCC2)c1
GI50 (MCF7): 0.215 µM
GI50 (U-251): 3.49 µM
GI50 (U-937): 0.049 µM
GI50 (JEG-3): 0.216 µM
GI50 (NCI-H747): 2.58 µM
GI50 (SW948): 0.12 µM
GI50 (COLO 205): 10 µM
GI50 (WiDr): 0.505 µM
GI50 (A 172): 0.0296 µM
GI50 (Daoy): 0.27 µM
GI50 (SK-MEL-1): 0.0387 µM
GI50 (RPMI-7951): 0.0442 µM
GI50 (BE(2)-C): 0.803 µM
GI50 (MIA PaCa-2): 0.158 µM
GI50 (YAPC): 0.168 µM
GI50 (SU.86.86): 0.934 µM
GI50 [4]: 0.0696 µM
GI50 (SAOS-2): 0.0482 µM
GI50 (U2OS): 0.485 µM
GI50 (NCI-H446): 0.57 µM
GI50 (639-V): 0.342 µM
GI50 (SW 954): 10 µM
fold change (FC) [5]: -7.8
fold change (FC) [6]: -5.3
Activity (Z-138 [7]): Active
